Results taken from ChEMBL document CHEMBL1125563, “Selective, centrally acting serotonin 5-HT2 antagonists. 1. 2- and 6-substituted 1-phenyl-3-(4-piperidinyl)-1H-indoles” (J Med Chem, 1992).

Assays:
[1] = biological target: T1, Adrenergic receptor alpha-1 (Rattus norvegicus, UniProt P15823+P23944+P43140); experiment: Displacement of [3H]prazosin from Alpha-1 adrenergic receptor of whole rat brain membranes; assay type: cell membranes, Membrane
T1 sequence (P15823 whole entry): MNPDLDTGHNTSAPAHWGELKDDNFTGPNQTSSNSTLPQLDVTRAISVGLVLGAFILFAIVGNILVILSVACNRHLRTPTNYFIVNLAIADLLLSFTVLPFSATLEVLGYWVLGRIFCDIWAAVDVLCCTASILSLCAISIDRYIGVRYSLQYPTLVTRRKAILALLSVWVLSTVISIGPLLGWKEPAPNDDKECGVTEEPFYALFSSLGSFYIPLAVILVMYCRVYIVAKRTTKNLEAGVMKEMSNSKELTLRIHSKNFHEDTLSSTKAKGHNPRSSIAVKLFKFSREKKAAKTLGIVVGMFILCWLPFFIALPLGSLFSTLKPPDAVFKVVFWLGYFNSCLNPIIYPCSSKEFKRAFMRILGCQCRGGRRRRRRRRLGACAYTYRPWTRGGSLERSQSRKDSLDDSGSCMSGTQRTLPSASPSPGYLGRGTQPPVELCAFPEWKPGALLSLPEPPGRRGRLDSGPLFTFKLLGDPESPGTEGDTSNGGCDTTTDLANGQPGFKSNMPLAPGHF
T1 sequence (P23944 whole entry): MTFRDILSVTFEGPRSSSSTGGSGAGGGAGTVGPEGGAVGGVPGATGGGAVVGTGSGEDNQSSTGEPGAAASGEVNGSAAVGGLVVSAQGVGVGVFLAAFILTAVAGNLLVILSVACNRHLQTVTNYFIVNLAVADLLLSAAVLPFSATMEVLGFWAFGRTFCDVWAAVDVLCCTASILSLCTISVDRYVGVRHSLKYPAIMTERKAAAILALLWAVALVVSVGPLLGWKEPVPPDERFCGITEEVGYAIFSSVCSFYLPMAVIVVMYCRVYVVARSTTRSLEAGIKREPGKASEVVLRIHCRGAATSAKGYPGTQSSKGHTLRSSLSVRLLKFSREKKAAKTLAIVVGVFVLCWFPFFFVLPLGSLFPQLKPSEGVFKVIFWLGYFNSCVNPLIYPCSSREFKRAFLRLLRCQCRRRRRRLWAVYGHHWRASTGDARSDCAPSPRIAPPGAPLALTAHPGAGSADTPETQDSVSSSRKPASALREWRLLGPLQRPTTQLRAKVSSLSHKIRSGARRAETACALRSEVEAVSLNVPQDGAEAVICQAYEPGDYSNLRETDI
T1 sequence (P43140 whole entry): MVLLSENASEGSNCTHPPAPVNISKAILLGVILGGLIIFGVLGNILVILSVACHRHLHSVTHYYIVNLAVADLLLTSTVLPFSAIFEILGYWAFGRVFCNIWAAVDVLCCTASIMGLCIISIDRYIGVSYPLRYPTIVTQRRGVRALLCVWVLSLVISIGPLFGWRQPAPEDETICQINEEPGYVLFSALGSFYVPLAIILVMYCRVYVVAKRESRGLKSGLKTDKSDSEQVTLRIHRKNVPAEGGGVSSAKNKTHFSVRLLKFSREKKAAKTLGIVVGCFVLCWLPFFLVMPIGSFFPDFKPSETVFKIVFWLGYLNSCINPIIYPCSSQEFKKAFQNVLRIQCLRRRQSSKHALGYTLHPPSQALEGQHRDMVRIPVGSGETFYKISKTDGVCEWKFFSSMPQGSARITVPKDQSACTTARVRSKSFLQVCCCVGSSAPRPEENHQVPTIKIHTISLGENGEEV
Procedure, shortened: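 α1 adrenoceptor binding measured as displacement of [3H]prazosin from whole rat brain membranes. Five test-drug concentrations spanning three decades in triplicate, two full curves; IC50 from log concentration-effect curves, logarithmic mean of at least two determinations.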

[2] = biological target: Serotonin 2 (5-HT2) receptor (Rattus norvegicus, UniProt P30994+P08909+P14842); experiment: Displacement of [3H]ketanserin from 5-hydroxytryptamine 2 receptor from rat cortical membranes.; assay type: cell membranes, Membrane
Procedure, shortened: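 [3H]ketanserin displacement from rat cortical membranes (5-HT2). Five concentrations across three decades in triplicate, two full curves; IC50 estimated on a log-concentration scale, given as logarithmic mean of at least two determinations.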

D(2) dopamine receptor = D(2) dopamine receptor (Rattus norvegicus, UniProt P61169); experiment: Displacement of [3H]-spiperone from Dopamine receptor D2 from rat striatal membranes; assay type: cell membranes, Membrane
Procedure, shortened: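 [3H]spiperone displacement from rat striatal membranes (D2). Five test-drug concentrations over three decades, in triplicate, two full curves; IC50 from log concentration-effect curves, reported as logarithmic mean of at least two determinations.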

Mus musculus [3] = species: Mus musculus; experiment: Compound was evaluated for the inhibition of isolation-induced aggression at a threshold of 180 seconds; assay type: functional
Procedure, shortened: (§1)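 Isolated male NMRI mice (3 weeks) trained to attack a nonaggressive intruder of the same strain; only mice with attack latency <25 s included. Pretested just before dosing and 2 h after sc test substance; observation maximum 180 s; at least eight mice per dose.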

Rattus norvegicus [4] = experiment: Compound was evaluated for the inhibition of quipazine-induced head twitches after 2 h (administered subcutaneously); 0.11-0.29; assay type: functional; conditions: sc
Rattus norvegicus [5] = experiment: Compound was evaluated for the inhibition of pergolide-induced reactions after 2 hr (administered subcutaneously); assay type: functional; conditions: sc
Procedure, shortened: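 Male Wistar rats with unilateral 6-OHDA lesions; test drug sc 2 h before pergolide (0.05 µmol/kg sc) to induce contralateral circling. Effect of each dose expressed as percent of mean of control sessions 1 week before and 1 week after, per rat; at least four rats per dose; ED50 by log-probit analysis.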

Mus musculus [6] = species: Mus musculus; experiment: Compound was evaluated for the inhibition of isolation-induced aggression at a threshold of, 90 seconds; assay type: functional; procedure, shortened: as §1
Rattus norvegicus [7] = experiment: Compound was evaluated for the inhibition of quipazine-induced head twitches after 24 h (administered subcutaneously); 0.0042-0.061; conditions: sc
Rattus norvegicus [8] = experiment: Compound was evaluated for the inhibition of quipazine-induced head twitches after 24 hr (administered perorally); 0.014-0.074; assay type: functional; conditions: po
Rattus norvegicus [9] = experiment: Compound was evaluated for the inhibition of quipazine-induced head twitches after 2 h (administered subcutaneously); assay type: functional; conditions: sc
Rattus norvegicus [10] = experiment: Compound was evaluated for the inhibition of quipazine-induced head twitches after 24 hr (administered subcutaneously); 0.0027-0.031; assay type: functional; conditions: sc
Rattus norvegicus [11] = experiment: Compound was evaluated for the inhibition of quipazine-induced head twitches after 2 hr (administered subcutaneously); 0.010-0.24; assay type: functional; conditions: sc
Rattus norvegicus [12] = experiment: Compound was evaluated for the inhibition of quipazine-induced head twitches after 24 hr (administered perorally); 0.010-0.048; assay type: functional; conditions: po

D(2) dopamine receptor, sequence (P61169 whole entry): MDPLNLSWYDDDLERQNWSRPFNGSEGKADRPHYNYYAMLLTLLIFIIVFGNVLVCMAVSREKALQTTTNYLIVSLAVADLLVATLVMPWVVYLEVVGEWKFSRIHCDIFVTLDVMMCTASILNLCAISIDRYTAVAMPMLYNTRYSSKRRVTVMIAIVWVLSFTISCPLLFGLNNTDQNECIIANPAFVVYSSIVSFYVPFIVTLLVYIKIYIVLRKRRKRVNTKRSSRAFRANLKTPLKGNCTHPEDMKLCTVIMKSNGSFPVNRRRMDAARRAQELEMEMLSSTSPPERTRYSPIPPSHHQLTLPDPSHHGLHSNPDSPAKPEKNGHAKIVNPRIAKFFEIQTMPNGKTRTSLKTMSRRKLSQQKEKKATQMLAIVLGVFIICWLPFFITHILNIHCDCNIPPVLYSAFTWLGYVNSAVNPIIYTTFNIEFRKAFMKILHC

IC50 [1] [µM] | IC50 [2] [µM] | IC50 (D(2) dopamine receptor) [µM] | SMILES | other results
0.013 | 0.0013 | 0.028 | CC(C)N1CCN(CCN2CCC(c3cn(-c4ccc(F)cc4)c4cc(F)ccc34)CC2)C1=O | –
0.026 | 0.0022 | 0.074 | CC(C)NC(=O)N(C)CCN1CCC(c2cn(-c3ccc(F)cc3)c3cc(Cl)ccc23)CC1 | ED50 (Mus musculus [3]): > 21 µmol/kg; ED50 (Rattus norvegicus [4]): 0.18 µmol/kg; ED50 (Rattus norvegicus [5]): > 21 µmol/kg; ED50 (Mus musculus [6]): > 21 µmol/kg; ED50 (Rattus norvegicus [7]): 0.016 µmol/kg; ED50 (Rattus norvegicus [8]): 0.032 µmol/kg
0.076 | 0.0018 | – | Cc1ccc2c(C3CCN(CCNC(=O)NC(C)C)CC3)cn(-c3ccc(F)cc3)c2c1 | –
0.016 | 0.0016 | 0.082 | CNC(=O)N(C)CCN1CCC(c2cn(-c3ccc(F)cc3)c3cc(Cl)ccc23)CC1 | ED50 (Mus musculus [3]): > 23 µmol/kg; ED50 (Rattus norvegicus [10]): 0.0092 µmol/kg; ED50 (Rattus norvegicus [11]): 0.049 µmol/kg; ED50 (Rattus norvegicus [5]): > 23 µmol/kg; ED50 (Mus musculus [6]): > 23 µmol/kg; ED50 (Rattus norvegicus [12]): 0.022 µmol/kg
0.029 | 0.0013 | 0.027 | CN(C)C(=O)NCCN1CCC(c2cn(-c3ccc(F)cc3)c3cc(Cl)ccc23)CC1 | –

Further lines, the compound ahead of its results:

SMILES | IC50 [1] [µM] | IC50 [2] [µM] | IC50 (D(2) dopamine receptor) [µM] | other results
CC(C)N1CCN(CCN2CCC(c3cn(-c4ccc(F)cc4)c4cc(C(F)(F)F)ccc34)CC2)C1=O | 0.091 | 0.0029 | – | –
Cc1ccc2c(C3CCN(CCN4CCN(C(C)C)C4=O)CC3)c[nH]c2c1 | 0.027 | 0.06 | 0.59 | ED50 (Rattus norvegicus [9]): > 0.84 µmol/kg
CC(C)N1CCN(CCN2CCC(c3cn(-c4ccccc4F)c4cc(Cl)ccc34)CC2)C1=O | 0.12 | 0.0037 | – | –
Cc1c(C2=CCN(CCN3CCNC3=O)CC2)c2ccccc2n1-c1ccc(F)cc1 | 0.023 | 0.0011 | 0.16 | –
Cc1ccc2c(C3CCN(CCN4CCN(C(C)C)C4=O)CC3)cn(-c3ccc(Cl)cc3)c2c1 | 0.45 | 0.006 | – | –
O=C1NCCN1CCN1CCC(c2cn(-c3ccc(F)cc3)c3cc(C(F)(F)F)ccc23)CC1 | 0.033 | 0.0017 | 0.26 | –
Cc1ccc2c(C3CCN(CCN4CCN(C(C)C)C4=O)CC3)cn(-c3ccccc3F)c2c1 | 0.37 | 0.0025 | – | –
Cc1ccc2c(C3CCN(CCN4CCN(C(C)C)C4=O)CC3)cn(-c3cccc(F)c3)c2c1 | 0.67 | 0.011 | – | –
